TRPC4 agonist: activators of mouse TRPC4 channel, primary screen, Fluo4 calcium, HEK293 TRPC4beta/mu-opioid cells. actives 0.49% (n = 310,000). Short transient receptor potential channel 4 (Mus musculus), Q9QUQ5. B-score at 10 µM. Fluo4 calcium fluorescence; hits give high values;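 active = B-score above 5 SD of library B-scores, and initial fluorescence ratio not above library mean plus 5 SD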;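 note: positive B-score marks a calcium rise read as TRPC4 activation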
Target sequence (Q9QUQ5 whole entry, looked up): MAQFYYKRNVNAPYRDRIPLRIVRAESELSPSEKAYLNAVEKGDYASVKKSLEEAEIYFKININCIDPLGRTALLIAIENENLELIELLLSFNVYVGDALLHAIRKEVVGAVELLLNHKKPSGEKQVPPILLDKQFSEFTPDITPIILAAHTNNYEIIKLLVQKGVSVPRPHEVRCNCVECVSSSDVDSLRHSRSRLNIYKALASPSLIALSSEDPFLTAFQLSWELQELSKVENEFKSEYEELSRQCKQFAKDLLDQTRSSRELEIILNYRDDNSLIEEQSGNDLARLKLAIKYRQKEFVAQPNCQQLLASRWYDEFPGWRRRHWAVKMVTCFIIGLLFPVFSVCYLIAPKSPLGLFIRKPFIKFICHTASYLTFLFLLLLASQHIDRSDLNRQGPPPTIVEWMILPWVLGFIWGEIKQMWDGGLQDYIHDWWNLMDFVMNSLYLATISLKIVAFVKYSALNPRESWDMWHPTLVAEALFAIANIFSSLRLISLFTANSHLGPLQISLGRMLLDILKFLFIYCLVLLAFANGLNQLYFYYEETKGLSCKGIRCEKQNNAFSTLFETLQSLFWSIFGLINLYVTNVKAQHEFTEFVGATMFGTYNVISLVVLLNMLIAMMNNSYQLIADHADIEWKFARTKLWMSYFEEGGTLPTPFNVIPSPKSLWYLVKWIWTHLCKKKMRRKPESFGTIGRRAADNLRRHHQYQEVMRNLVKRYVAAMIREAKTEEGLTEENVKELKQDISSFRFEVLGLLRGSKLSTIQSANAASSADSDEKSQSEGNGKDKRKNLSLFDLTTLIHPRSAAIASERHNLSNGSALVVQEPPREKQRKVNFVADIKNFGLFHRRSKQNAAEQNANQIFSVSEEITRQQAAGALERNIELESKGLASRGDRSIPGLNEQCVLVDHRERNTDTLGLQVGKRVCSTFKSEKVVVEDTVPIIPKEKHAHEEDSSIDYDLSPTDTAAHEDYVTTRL
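Assay system: HEK293 cells stably co-expressing mouse TRPC4beta and mu-opioid receptor / Timing: Fluo4 dye loading 45 min at room temperature, 110 s recording / Signal: Fluo4 calcium-sensitive dye fluorescence, kinetic, 1 Hz baseline / Read-out: integrated baseline-normalised fluorescence ratio, converted to per-well B score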
TRPC4 inh: inhibitors of mouse TRPC4 channel, primary screen, Fluo4 calcium, HEK293 TRPC4beta/mu-opioid cells | Short transient receptor potential channel 4 (Mus musculus), Q9QUQ5 | DAMGO-evoked Fluo4 calcium flux; hits give low values | B-score at 10 µM | actives 0.39% (n = 300,000);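 active = B-score over 3 SD under the library average, no early fluorescence shift, positive overall ratio signal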
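Test system – stable TRPC4beta/mu-opioid receptor HEK293 cells · Probe or stimulus – DAMGO, a submaximal dose followed by a maximal one · Dosing – one concentration per compound · Signal – Fluo4 calcium fluorescence by kinetic imaging, 5 s 1 Hz baseline · Evaluation – per-well B score of integrated baseline-normalized Fluo4 ratio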
TRPC6 inh: mouse TRPC6 channel inhibitors, primary screen, cell-based, HEK293, membrane potential dye; actives 1.1% (n = 310,000); Short transient receptor potential channel 6 (Mus musculus), Q61143; B-score at 10 µM; ACh-evoked depolarization; hits give low values;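 active = B-score under library mean minus 3 SD, initial fluorescence not abnormally high, positive integrated signal ratio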;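 note: B-score derived from integrated fluorescence ratio over the kinetic read; more negative B-score means stronger inhibition of depolarization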
TRPC4 PAM: positive allosteric modulators of TRPC4, primary screen, cell-based, mouse TRPC4beta, HEK293 mu-opioid, Fluo-4 calcium. actives 0.42% (n = 310,000). DAMGO EC20, Fluo-4 Ca2+ flux; hits give high values. Short transient receptor potential channel 4 (Mus musculus), Q9QUQ5. B-score at 10 µM;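 active = B-score of calcium response area above 5 SD of library B-scores, with initial fluorescence ratio within 5 SD of library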
Platelet DG rel: inhibitors of platelet dense granule secretion, primary screen, cell-based, MLPCN, human platelets. human platelet-rich plasma, SFLLRN dense granule ATP release, luminescence. actives 0.22% (n = 300,000). AID 1663, 2009. inhibition, %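 (compounds screened at 7.5 µM in platelet-rich plasma)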;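 active = mean replicate score, as percent of positive control, at or above 50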
TRPC6 act: mouse TRPC6 channel activators, primary screen, cell-based, HEK293, membrane potential dye. Short transient receptor potential channel 6 (Mus musculus), Q61143. HEK293-TRPC6 membrane potential dye fluorescence; hits give high values. actives 0.13% (n = 310,000). B-score at 10 µM;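 active = B-score of the integrated fluorescence ratio above library mean plus 3 SD, and starting fluorescence ratio within library mean plus 5 SD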;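 note: higher score means more depolarization so channel activation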
Of the large screens only hits and unclear results are named; the others gave an inactive call. Shown are actives, neighbours in structure and some others; about 2.5% of the full set was active somewhere.

CCOC(=O)CNC(=O)N1CCCC(CNS(=O)(=O)Cc2ccccc2)C1 (configuration not stated)	none
COc1ccc(Nc2cc(C)c3c(O)cccc3n2)cc1	TRPC4 inh -5
CCCOc1cc(C)c(S(=O)(=O)n2ccc(C)n2)cc1C	TRPC4 PAM 13
Oc1c(Br)cc(Br)cc1C=Nc1ccc2[nH]ncc2c1	TRPC4 inh -7
COc1ccc(-c2nc(CS(=O)CC(=O)NCCCN3CC(C)CC(C)C3)c(C)o2)cc1OC (configuration not stated)	TRPC4 agonist 104
OC1(c2ccccc2)CN(c2ccccc2)C2=[N+]1CCS2 (configuration not stated)	TRPC4 agonist 72, TRPC4 inh -9
CCCCOc1ccc(CSCCN=C(N)N)cc1	TRPC4 inh -6
O=C(c1cc2c(ccc3ccccc32)o1)N1CCN(c2ncc(C(F)(F)F)cc2Cl)CC1	TRPC4 agonist 80
CC(C)NC(=O)c1ccc2c3n(nc2c1)-c1ccccc1CO3	none
O=C1OCCN1CCNCc1cn(-c2ccc(F)cc2)nc1-c1ccccc1Cl	none
O=C(Nc1cccc2ncccc12)c1cccc(F)c1	none
O=C(CCN1CCN(Cc2ccccc2)CC1)Nc1cccc(Br)c1	TRPC4 PAM 20
CCc1cc(C(=O)N(Cc2ccccc2)c2c(N)n(CCOC)c(=O)[nH]c2=O)sc1C	none
CC1Cc2ccccc2N1C(=O)CSc1nc2c(c(=O)n(C)c(=O)n2C)n1Cc1ccc(F)cc1 (configuration not stated)	TRPC4 PAM 49
CCCNC(=O)c1c[nH]c2ccc(S(=O)(=O)N(C)c3ccc(OCC)cc3)cc2c1=O	none
CN(C(=O)c1ccnn1C)C1CCCN(Cc2ccccc2F)C1 (configuration not stated)	none
CCOc1cc(/C=C/c2cc(C(F)(F)F)[nH]c(=O)n2)ccc1O	none
CC1(c2ccc(Cl)cc2Cl)OCC(Cn2ccnc2)O1 (configuration not stated)	TRPC4 agonist 105
CC(C)NCC(O)COCCOc1ccc(C(C)(C)C)cc1 (configuration not stated)	TRPC4 inh -5
COc1ccc(CN(C)C(=O)c2ccc(NC(=O)CC3SC(N4CCCC4)=NC3=O)cc2)c(OC)c1 (configuration not stated)	TRPC4 inh -6, TRPC4 PAM 41
CC(C)Sc1nc(N)c2c3c(sc2n1)CN(C)CC3	none
COC(=O)c1ccc(CN2CCCC(C(=O)Nc3ccc(-c4ccn[nH]4)cc3)C2)cc1 (configuration not stated)	TRPC4 agonist 50
CCCCSCCCNC(=O)c1ccc2c(c1)N(CC)C(=O)c1ccccc1S2=O (configuration not stated)	none
CN(C)CCN(Cc1ccccc1)S(=O)(=O)c1ccc(-c2ccc(=O)[nH]n2)s1	Platelet DG rel 51
COc1ccc(C(CNC(=O)Cc2ccccc2Cl)N2CCCCC2)cc1 (configuration not stated)	none
COc1ccc(CCC(C)NCc2cc(OC)cc(OC)c2)cc1 (configuration not stated)	none
COc1ccc(S(=O)(=O)N2CCNCC2)cc1	none
O=C(Nc1cccc2ncccc12)c1cccc(Br)c1	TRPC4 PAM 14
Cc1cccc(NC(=S)NC(C)CCc2ccccc2)c1 (configuration not stated)	none
CCOC(=O)CCSc1nnc(-c2cccnc2)n1-c1ccccc1OC	TRPC4 inh -8
Cc1ccc(NC(=O)C(C)OC(=O)Cc2c[nH]c3ccccc23)cc1 (configuration not stated)	TRPC4 inh -6
CN(C)CCOC(=O)c1cccc(Br)c1	TRPC4 agonist 44, TRPC4 PAM 10
CCOC(=O)C1(CC2CCCCO2)CCN(Cc2cc3ccccc3[nH]2)CC1 (configuration not stated)	TRPC4 agonist 273
CCOc1ccc(/C=C/C2=Cc3c(sc(NC(=O)CSc4n[nH]c(N)n4)c3C#N)C(C)(C)C2)cc1	TRPC4 PAM 17
CN1CCN(C/C(=C2/N=C(c3ccccc3)OC2=O)N(C)C)CC1	TRPC4 PAM 13
Cc1nn(Cc2ccccc2)c(Cl)c1/C=C1\NC(=S)NC1=O	none
Cc1cc(=O)oc(C)c1C(=O)NCCC(C)C	none
CCCN(CCC)CCCNC(=O)CS(=O)Cc1nc(-c2ccc(OC)c(OC)c2)oc1C (configuration not stated)	TRPC4 agonist 64
c1ccc(-c2ccc(-c3ccccn3)nn2)nc1	TRPC6 inh -11
CCCCn1cnc2c(c(-c3ccccc3)c(-c3ccccc3)n2Cc2ccco2)c1=N	TRPC6 inh -7.52
O=C(c1ccc(S(=O)(=O)N2CCOCC2)cc1)N1CCc2ccccc21	none
COc1ccc(CC(=O)Nc2ccccc2Oc2ccccc2)cc1	TRPC4 inh -6
N#CCC(=O)Nc1ccc(C(=O)NCCc2c[nH]c3ccccc23)cc1	none
CC(C)(c1ccccc1)c1ccc(OCC(O)CNC2CCN(Cc3ccccc3)CC2)cc1 (configuration not stated)	TRPC4 agonist 92
O=C(Nn1cnnc1)c1ccccc1CCc1ccccc1	Platelet DG rel 62
COc1ccccc1NS(=O)(=O)c1cccc(C(=O)NC2CCN(Cc3ccccc3)CC2)c1	TRPC4 agonist 52, TRPC4 inh -8
Clc1cccc(OCCOCCN2CCNCC2)c1Cl	TRPC4 agonist 44
COc1cc(-c2ccc3oc(-c4ccsc4)cc3c2)cc(OC)c1OC	none
COc1ccc(OC)c(Nc2c3c(nc4ccccc24)CCC3)c1	TRPC4 inh -5
O=C(Nc1ccc(Cl)c(S(=O)(=O)N2CCOCC2)c1)c1cn2ccccc2n1	none
COC(=O)c1c(NC(=O)C(C)(C)C)sc2c1CCN(Cc1ccccc1)C2	none
CC(C)CCN1CCN(Cc2nc3c(s2)CCCC3)CC1CCO (configuration not stated)	none
CCC(C)NC(=S)N1CCN(C(c2ccccc2)c2ccccc2)CC1 (configuration not stated)	none
Fc1ccc(COc2ccccc2CNCc2ccncc2)cc1	none
O=C(CC1SC(=O)NC1=O)Nc1ccc(Cl)cc1 (configuration not stated)	TRPC4 agonist 45
CN1CCN(c2ccc(NC(=O)COc3ccc4ccccc4c3)cc2)CC1	none
CC1CCN(C(=O)CN(Cc2ccccc2)S(C)(=O)=O)CC1	none

From PubChem BioAssay
